LEDGF integ inh = blocks HIV-1 LEDGF/p75-dependent DNA integration. TR-FRET IN-LEDGF/p75 DNA integration, Eu/Cy5. hit rate 0.64% among 370,000. inhibition, % at 3.7 µM;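 active = inhibition above the screen-wide mean plus 3 SD, cut at about 13% in these data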;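 note: signal is the Cy5 over europium emission ratio at 671 and 618 nm; 0% = plate median of compound wells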
SIAE primary = inhibitors of human sialic acid acetylesterase SIAE | Q9HAT2 | inhibition, % at 9.66 µM | hit rate 0.69% among 370,000 | SIAE FP-Rh probe binding, fluorescence polarization | AID 1053197;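 active = inhibition above a cutoff: mean of compounds within the control limits plus 3 SD of those, cut at about 17% in these data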;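 note: 0% = plate median of compound wells and 100% = probe without SIAE protein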
MBD2 DNA inh = MBD2-methylated oligo binding inhibition; hit rate 0.31% among 370,000; inhibition, % at 4.4 µM; TR-FRET, MBD2 binding to methylated oligonucleotide; in the data active = inhibition above about 13%
UHRF1 MBD2 ctr = blocks human UHRF1 binding to methylated DNA | UHRF1 binding to methylated oligo, TR-FRET | inhibition, % at 4.4 µM | Q96T88 | AID 687016 | hit rate 0.75% among 370,000; in the data active = inhibition above about 21%;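 note: UHRF1 SRA domain binding a hemimethylated CpG hairpin DNA probe; 0% = median of test compound wells and 100% = reference inhibitor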
PRMT1 inh = blocks human protein arginine methyltransferase 1; AID 652257; hit rate 1.3% among 370,000; inhibition, % at 2.79 µM; recombinant PRMT1, activity-based probe fluorescence polarization;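 active = inhibition above about 21% made by adding two undisclosed values, limit read from the data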
TDP2 inh = TDP2 (human) inhibition, absorbance primary screen; AID 720702; inhibition, % at 12.8 µM; recombinant TDP2, T5PNP hydrolysis, p-nitrophenol absorbance 415 nm; hit rate 0.34% among 370,000; O95551;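 active = inhibition above the mean of all tested compounds plus 3 SD, set per campaign, cut at about 25% in these data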;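 note: 0% = DMSO with enzyme and 100% = buffer with substrate but no TDP2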
Target sequence (O95551 whole entry, looked up): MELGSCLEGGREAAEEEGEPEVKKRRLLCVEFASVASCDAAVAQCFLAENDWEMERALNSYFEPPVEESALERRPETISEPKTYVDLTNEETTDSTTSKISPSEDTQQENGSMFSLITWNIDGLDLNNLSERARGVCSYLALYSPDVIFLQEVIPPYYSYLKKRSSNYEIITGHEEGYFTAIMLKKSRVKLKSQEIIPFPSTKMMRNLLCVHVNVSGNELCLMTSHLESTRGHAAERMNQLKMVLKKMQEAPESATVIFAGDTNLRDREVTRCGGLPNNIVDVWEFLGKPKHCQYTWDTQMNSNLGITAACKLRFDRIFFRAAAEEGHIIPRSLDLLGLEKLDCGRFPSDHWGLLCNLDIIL
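Evaluation: % inhibition relative to enzyme-containing and enzyme-free wells. Material: recombinant human TDP2. Benchmarks: enzyme-free and DMSO wells. Timing: enzyme reaction with compound for 2 h at 37 °C. Compound dosing: 12.8 µM only. Measured by: p-Nitrophenol epi absorbance. Reagent: T5PNP substrate at 5 mM, a TopII-DNA adduct mimic. Replication: single well per compound.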
PRMT1 inh conf = confirmation of human PRMT1 inhibitors; shares compounds with PRMT1 inh; recombinant His-PRMT1, activity-based probe fluorescence polarization; inhibition, % at 2.79 µM; hit rate 42% among 3,300;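 active = mean inhibition across replicates above the hit cutoff derived for the earlier primary screen, cut at about 22% in these data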
* hit, by the source's call; . = no result shown. Only some compounds are listed: those with a hit (about 3.3% of all), similar ones and a draw of the others.

SMILES	LEDGF integ inh	SIAE primary	MBD2 DNA inh	UHRF1 MBD2 ctr	PRMT1 inh	TDP2 inh	PRMT1 inh conf
CCOC(=O)C1CCCN(C(=O)c2c(-c3ccccc3Cl)noc2C)C1 (stereo not given)	-1	5	-1	-1	3	-3	.
O=C(CSc1nc(-c2ccc(Cl)cc2)[nH]c(=O)n1)Nc1cccc(Cl)c1	0	-29	5	4	51*	-12	0
COc1ccc(OC)c(C2CC(=O)N3CN(c4cccc(Cl)c4C)CSC3=C2C#N)c1 (stereo not given)	-1	-2	0	-2	45*	-1	64*
CC(C)NC(=O)N(C)C[C@H]1Oc2ccc(NS(=O)(=O)c3ccccc3)cc2C(=O)N([C@H](C)CO)C[C@H]1C	1	2	2	-2	-1	-4	.
S=c1[nH]nc(COc2ccccc2)n1/N=C/c1ccc(Br)s1	4	8	-6	-3	26*	5	12
Cc1ccc(-c2cc(C(=O)Nc3ccccc3C(N)=O)c3ccccc3n2)o1	1	-12	5	8	65*	-13	28*
C/C(=C/c1[nH]c(N)[n+](CC2CC2)c1Cc1ccccc1)Cn1[nH]c(=O)n(-c2ccccc2)c1=O	0	7	1	-3	-4	1	.
CC(C)C(c1nnnn1Cc1ccc(F)cc1)N1CCN(c2ccc(O)cc2)CC1 (stereo not given)	-3	1	-3	1	28*	4	1
O=C(O)/C(=C/c1ccc(Cl)c([N+](=O)[O-])c1)c1ccc(S(=O)(=O)N2CCCCC2)s1	6	-20	-2	7	39*	-7	9
COc1cccc(Nc2nc(C(N)C(C)C)cs2)n1 (stereo not given)	1	3	6	3	7	-3	.
COc1ccc(NC(=O)CSc2ccc(-c3ccco3)nn2)cc1	3	12	0	-2	37*	-14	54*
O=C(NCCO)C1(C(=O)C2CC2)CC(c2ccccn2)=NO1 (stereo not given)	0	7	4	2	1	4	.
Cc1ccc(NC(=O)/C=C\C(=O)NCC(=O)O)cc1C	2	5	-7	2	40*	-2	3
Cc1ccc(/C=C2/NC(=O)N(Cc3ccc(Br)cc3)C2=O)o1	-2	2	5	0	80*	-11	10
CCOC(=O)c1[nH]c2c(c1C)C(=O)CC(c1ccco1)C2 (stereo not given)	6	3	4	18	18	2	.
COc1ccc(C(=O)CC(Sc2ccccc2N)c2ccc(OC)cc2)cc1 (stereo not given)	0	0	6	5	59*	1	29*
COCN(C#N)c1nc(OC)nc(OC)n1	1	4	3	3	1	2	.
Cc1ccc2c(c1)C(N1CCCC1=O)CC(c1ccco1)N2 (stereo not given)	4	1	-8	-1	25*	5	6
O=C(CSc1n[nH]c(=O)n1-c1ccccc1)Nc1ccccc1	2	1	-6	-2	-1	-24	.
O=C1c2ccccc2C(=O)c2[nH]c(=O)[nH]c21	3	2	-12	-5	3	38*	.
COC(=O)CCCCCCCCCCN1CCCCC1	3	-4	-2	-2	1	7	.
CC(C)(C)OC(=O)NCCCCCc1nnc(SCc2ccccc2)o1	-5	6	2	0	81*	18	0
COC(=O)[C@@]1(Sc2ccc(C)cc2)CC(=O)N(C(=O)C2CC2)[C@@H]1c1ccccc1	-4	5	1	-1	55*	3	58*
O=C(CSC1=NCCS1)NC(NC(=O)CSC1=NCCS1)c1ccccc1	-2	4	2	2	26*	1	11
COc1cccc(NS(=O)(=O)c2ccc3c(c2)C2C=CCC2C(c2ccc(C(=O)O)cc2)N3)c1 (stereo not given)	44*	10	1	8	42*	16	30*
SMILES	LEDGF integ inh	SIAE primary	MBD2 DNA inh	UHRF1 MBD2 ctr	PRMT1 inh	TDP2 inh	PRMT1 inh conf
COc1ccc(CC(=O)N/N=C/c2cccnc2)cc1OC	-3	2	-1	-2	1	-7	.
NCCSC1CC(=O)N(Cc2ccc(F)cc2)C1=O (stereo not given)	0	-2	1	0	27*	-5	11
CSc1ccc(NC(=O)CSc2nc3[nH]c(=O)cc(O)c3s2)cc1	11	-14	-6	2	48*	4	2
CCCCS(=O)(=O)N1C2=NC3=C(C(=O)N(CCOC)C3=O)C3N(C)c4ccccc4[C@]23C[C@H]1CO (stereo not given in full)	5	4	-3	0	2	7	.
CC(=O)Oc1cc2c(s1)CCN(C(C(=O)C1CC1)c1ccccc1F)C2 (stereo not given)	9	3	-9	-8	11	-1	.
Cc1c(Cl)cccc1NC(=O)CSC(N)=O	4	-6	0	2	31*	-5	96*
CNC(=O)C[C@H]1CC[C@H]2[C@@H](COc3ccc(NC(=O)Nc4ccccc4)cc3C(=O)N2C)O1	4	-5	8	2	-2	5	.
CCOc1cccc(N2C(=O)CC(N3CCC(C(N)=O)(N4CCCCC4)CC3)C2=O)c1 (stereo not given)	-3	0	-6	0	40*	-12	0
COc1cc(/C=N/n2c(-c3cc(-c4ccccc4)n[nH]3)n[nH]c2=S)ccc1OCc1ccccc1	-5	-4	5	4	26*	-13	-1
CCNc1cccc2c1C(=O)N(C)C2=O	1	-1	-8	-9	44*	-2	46*
Cc1cc(/C=N/NC(N)=S)c(O)c(/C=N/NC(N)=S)c1	-1	13	-5	-16	75*	-1	82*
CCOC(=O)c1c(NS(=O)(=O)c2ccc(Br)cc2)sc2c1CCC2	6	-2	-2	5	27*	-5	13
Cc1nn(-c2ccccc2)c2sc(C(=O)N3CCC4(CC3)OCCO4)cc12	-7	-6	11	0	3	3	.
Cc1nnc(SC2CC(=O)N(c3ccccc3)C2=O)s1 (stereo not given)	2	6	3	0	78*	7	70*
COC(=O)C1CCCN(C(=O)C(Cc2ccc3c(c2)OCO3)NC(C)=O)C1 (stereo not given)	1	-1	2	-1	-1	4	.
CC(C)c1ccccc1NC(=O)CCc1nc2ccccc2s1	2	4	-2	-6	32*	8	16
CCn1c(COc2ccc(C)cc2)nnc1SCC(=O)Nc1ccc(C(=O)OC)cc1	-1	-4	3	3	1	-3	.
Cc1ccc2oc(C(=O)N(C)Cc3ccc(C)o3)c(C)c2c1	1	1	-3	-1	51*	-18	64*
